Measurements pooled from the literature.
Cell line: MRC5
Effect on: cell growth or viability

With `O=C(C=C[c-]1cccc1)c1ccc[nH]1.[Fe+2].c1cc[cH-]c1` the viability was roughly 100% (MTT; 100 µM).
The cell death of `CCCCN1C[C@H]2CC[C@@H]3[C@](C)(COC(C)=O)[C@H](OC(C)=O)CC[C@@]3(C)[C@@H]2C[C@@H]1C1=CCOC1=O` is reported as -6% (ATP luminescence; 25 µM; 72 h).
`Cc1cn([C@@H]2C[C@H](O)[C@@H](CNC(=O)Nc3ccc(OCc4ccccc4)cc3)O2)c(=O)[nH]c1=O` has a CC50 of greater than 50 µM.
The IC50 of `COc1c2ccoc2c(OCC=C(C)C)c2oc(=O)ccc12` is reported as greater than 100 µM (MTT; 24 h).
`COC(=O)N[C@H](C(=O)N1CCC[C@H]1c1nc(-c2ccc(-c3ccc(-c4c[nH]c([C@@H]5CCCN5C(=O)[C@@H](NC(=O)OC)C(C)C)n4)cc3)cc2)c[nH]1)C(C)C` gave a CC50 of 29 µM (5 days).
With `Cc1cn([C@@H]2C[C@H](O)[C@@H](CNC(=O)Nc3ccc(N4CCCCC4)cc3)O2)c(=O)[nH]c1=O` the CC50 was greater than 50 µM.
For `COc1ccc(CN2C[C@H]3CC[C@@H]4[C@]5(C)COC(C)(C)O[C@@H]5CC[C@@]4(C)[C@@H]3C[C@@H]2C2=CCOC2=O)cc1`, the cell death was 5.1% (ATP luminescence; 25 µM; 72 h).
For `CC(C)=CCC/C(C)=C/COc1ccc2ccc(=O)oc2c1`, the IC50 was 68.9 µM (MTT; 24 h).
